# Measured values from different studies.
# Read-out: binding
# Pah: Phenylalanine-4-hydroxylase (Pah, Rattus norvegicus, UniProt P04176)
# VHL: von Hippel-Lindau disease tumor suppressor (VHL, Homo sapiens, UniProt P40337)
# SULT2A1: Sulfotransferase 2A1 (SULT2A1, Homo sapiens, UniProt Q06520)
SMILES,target,method,pH,setting,Kd [µM]
CSCC[C@H](N)C(=O)O,Pah,fluorescence,pH 7.5,,24000
NC(=O)c1ccc[n+]([C@@H]2O[C@H](COP(=O)(O)OP(=O)(O)OC[C@H]3O[C@@H](n4cnc5c(N)ncnc54)[C@H](O)[C@@H]3O)[C@@H](O)[C@H]2O)c1,"mdh (Escherichia coli, UniProt P61889)",ITC,,,467
Cc1cnc(-c2ccc(-c3ccc(NC(=O)Nc4c(F)cc(F)cc4F)cc3F)c3c2C(=O)NC3)[nH]1,"Serine/threonine-protein kinase 24 (STK24, Homo sapiens, UniProt Q9Y6E0)",competition with immobilised ligand,,,0.024
Cc1ncsc1-c1ccc(CNC(=O)[C@@H]2C[C@H](O)CN2C(=O)[C@@H](NC(=O)C2(F)CC2)C(C)(C)C)c(OCCOc2ccc(CN3CCN(c4cc(-c5ccccc5O)nnc4N)CC3)cc2)c1,VHL,SPR,,,> 10
Nc1ncnc2c1ncn2[C@@H]1O[C@H](COP(=O)(O)O)[C@@H](OP(=O)(O)O)[C@H]1O,SULT2A1,fluorescence,,,0.55
COCCOc1cc(-c2scnc2C)ccc1CNC(=O)[C@@H]1C[C@@H](O)CN1C(=O)[C@@H](NC(=O)C1(F)CC1)C(C)(C)C,VHL,SPR,,,0.062
Cc1cc2nc3c(=O)[nH]c(=O)nc-3n(C[C@H](O)[C@H](O)[C@H](O)COP(=O)(O)OP(=O)(O)OC[C@H]3O[C@@H](n4cnc5c(N)ncnc54)[C@H](O)[C@@H]3O)c2cc1C,"Annexin A11 (Homo sapiens, UniProt P50995)",,,lysate,0.055
CC(C)C[C@H](N)C(=O)O,Pah,fluorescence,pH 7.5,,93000
Cc1cc(Nc2cc3ncccc3c(N[C@@H]3C[C@H]4CC[C@@H](C3)N4CCC#N)n2)n[nH]1,"Cyclin-dependent kinase 4, with cyclin D3 (CDK4, Homo sapiens, UniProt P11802)",competition with immobilised ligand,,,0.028
NC(=O)[C@H](NNC(=O)c1c[nH]c2ccccc12)c1ccccc1,"GTPase KRas (KRAS, Homo sapiens, UniProt P01116, G12D)",MST,,,3.5
Cc1ncsc1-c1ccc(CNC(=O)[C@@H]2C[C@@H](O)CN2C(=O)[C@@H](NC(=O)C2(F)CC2)C(C)(C)C)c(OCCOCCOCCN2CCN(c3cc(-c4ccccc4O)nnc3N)CC2)c1,VHL,SPR,,,0.098
N[C@H](Cc1ccccc1)C(=O)O,Pah,fluorescence,pH 7.5,,8400
C[C@]12CC[C@H](O)CC1=CC[C@@H]1[C@@H]2CC[C@]2(C)C(=O)CC[C@@H]12,SULT2A1,fluorescence,,,0.29
O=C(O)c1cccc(NC(=S)NC(=O)c2ccc3ccccc3c2)c1,"Stromal cell-derived factor 1 (CXCL12, Homo sapiens, UniProt P48061)",NMR,,,64
